The record followed here is ChEMBL document CHEMBL3861996, “Arylsulfonamide derivatives of (aryloxy)ethyl pyrrolidines and piperidines as α1-adrenergic receptor antagonist with uro-selective activity” (Bioorg Med Chem, 2016).

In one data set the target is T1, Alpha-1A adrenergic receptor (Homo sapiens, UniProt P35348).
T1 sequence (P35348 whole entry): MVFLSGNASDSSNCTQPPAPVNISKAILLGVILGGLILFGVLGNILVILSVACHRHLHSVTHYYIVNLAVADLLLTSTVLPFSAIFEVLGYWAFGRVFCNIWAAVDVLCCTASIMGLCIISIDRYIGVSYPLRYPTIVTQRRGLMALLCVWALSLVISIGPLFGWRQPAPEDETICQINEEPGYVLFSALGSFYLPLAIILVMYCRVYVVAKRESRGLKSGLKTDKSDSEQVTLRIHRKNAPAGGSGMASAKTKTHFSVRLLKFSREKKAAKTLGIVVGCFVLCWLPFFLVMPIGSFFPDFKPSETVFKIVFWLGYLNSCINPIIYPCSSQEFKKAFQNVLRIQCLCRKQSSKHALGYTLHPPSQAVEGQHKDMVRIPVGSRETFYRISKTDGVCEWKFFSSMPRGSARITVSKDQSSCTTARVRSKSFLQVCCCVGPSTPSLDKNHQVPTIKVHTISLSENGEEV
Briefly: Intrinsic activity at alpha1A adrenergic receptor (unknown origin) assessed as inhibition of agonist induced effect preincubated for 30 mins followed by agonist addition measured after 5 hrs in presence of CCF4-AM by cell based beta lactamase reporter gene assay.
Conditions: not given
A digest of the protocol:
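Antagonist mode: 8 compound concentrations (10^-4–10^-11 M), then after 30 min standard agonist at EC80. Incubated 5 h at 37 °C/5% CO2, then loaded with CCF4-AM FRET substrate for 2 h at room temperature. Fluorescence read-out. Mean EC50 from three experiments.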
(Reporter assays use an easily measured gene product as a stand-in for the process of interest.)
For `COc1ccccc1OCCN1CCC(CNS(=O)(=O)c2cccc(Cl)c2F)CC1`, the EC50 (as a rule, the concentration that produces a half-maximal response) worked out at 84.2 nM.
Same read-out and setting: then `COc1ccccc1OCCN1CCC(CNS(=O)(=O)c2cccc(Cl)c2)CC1`, with 121 nM; and `COc1ccccc1OCCN1CCC(CNS(=O)(=O)c2cncc3ccccc23)CC1`, with 140 nM.
With `CC(C)Oc1ccccc1OCCN1CCC(CNS(=O)(=O)c2cccc(Cl)c2F)CC1`, the EC50 worked out at 11.1 nM.
`COc1ccccc1OCCN1CCC(NS(=O)(=O)c2cncc3ccccc23)CC1`: the EC50 turned out to be 99.7 nM.
`COc1ccc(S(=O)(=O)NC2CCN(CCOc3ccccc3OC)CC2)cc1OC`: the EC50 was found to be 192 nM.
On the same count and under the same terms, then `COc1ccc(S(=O)(=O)NCC2CCN(CCOc3ccccc3OC)CC2)cc1OC`, with 161 nM.
For `CC(C)Oc1ccccc1OCCN1CCC(CNS(=O)(=O)c2cccc3cccnc23)CC1`, the EC50 was determined as 34.1 nM.
For the compound `COc1ccccc1OCCN1CCC(CNS(=O)(=O)c2cc(Cl)ccc2F)CC1`, the EC50 came to 148 nM.

The target in the next data set is T2, Alpha-1B adrenergic receptor (Homo sapiens, UniProt P35368).
T2 sequence (P35368 whole entry): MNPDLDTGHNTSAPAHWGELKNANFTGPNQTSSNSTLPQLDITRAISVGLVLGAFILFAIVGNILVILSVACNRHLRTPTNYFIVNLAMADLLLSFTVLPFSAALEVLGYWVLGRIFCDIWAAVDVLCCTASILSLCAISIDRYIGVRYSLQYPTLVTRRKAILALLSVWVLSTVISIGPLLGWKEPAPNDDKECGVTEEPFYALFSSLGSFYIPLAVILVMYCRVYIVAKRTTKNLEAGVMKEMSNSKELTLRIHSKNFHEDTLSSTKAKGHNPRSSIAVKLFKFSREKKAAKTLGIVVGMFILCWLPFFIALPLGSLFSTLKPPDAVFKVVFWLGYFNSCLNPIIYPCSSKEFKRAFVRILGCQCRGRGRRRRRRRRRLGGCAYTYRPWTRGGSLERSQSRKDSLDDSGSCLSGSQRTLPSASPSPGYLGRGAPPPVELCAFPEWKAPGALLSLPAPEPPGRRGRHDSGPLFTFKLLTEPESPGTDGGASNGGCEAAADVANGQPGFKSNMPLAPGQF
The data set can be described thus: Intrinsic activity at human alpha1B adrenergic receptor expressed in CHOK1 cells co-expressing aequorin assessed as inhibition of agonist induced calcium mobilization preincubated for 15 mins followed by agonist addition measured for 20 secs in presence of coelenterazine H by luminescence assay. The format is cell-based, CHO-K1.
Conditions: not given
A digest of the protocol:
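Frozen ready-to-use cells stably expressing α1B receptor and aequorin, resuspended in assay buffer with 5 µM coelenterazine h and rotated overnight at rt in the dark. Diluted to 5000 cells/20 µL. Agonist mode: cells injected onto ligands, light recorded 20 s. Antagonist mode: 15 min with compound at room temperature, then agonist at 3× EC80 final, light recorded 20 s. Mean EC50 from three experiments.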
In general terms: A change in cytosolic calcium serves as a functional read-out for many receptors and channels.
Take `COc1ccccc1OCCN1CCC(CNS(=O)(=O)c2cccc(Cl)c2F)CC1`: the EC50 came to 14.1 nM.
For `COc1ccccc1OCCN1CCC(CNS(=O)(=O)c2cccc(Cl)c2)CC1`, the EC50 is 15.5 nM.
On to `COc1ccccc1OCCN1CCC(CNS(=O)(=O)c2cncc3ccccc23)CC1`, for which the EC50 was found to be 515 nM.
Turning to `CC(C)Oc1ccccc1OCCN1CCC(CNS(=O)(=O)c2cccc(Cl)c2F)CC1`, the EC50 is 42.1 nM.
In the case of `COc1ccccc1OCCN1CCC(NS(=O)(=O)c2cncc3ccccc23)CC1`, the EC50 worked out at 608 nM.
For `COc1ccc(S(=O)(=O)NC2CCN(CCOc3ccccc3OC)CC2)cc1OC`, the EC50 is 461 nM.
Consider `COc1ccc(S(=O)(=O)NCC2CCN(CCOc3ccccc3OC)CC2)cc1OC`, for which the EC50 was 599 nM.
As to `CC(C)Oc1ccccc1OCCN1CCC(CNS(=O)(=O)c2cccc3cccnc23)CC1`, the EC50 came out at 105 nM.
The same measure, in the same setting: the figure for `COc1ccccc1OCCN1CCC(CNS(=O)(=O)c2cc(Cl)ccc2F)CC1` is 12.7 nM.

System in a further data set: not listed separately
Briefly: Selectivity ratio of EC50 for human alpha1B adrenergic receptor expressed in CHOK1 cells co-expressing aequorin assessed as inhibition of agonist induced calcium mobilization to EC50 for alpha1A adrenergic receptor (unknown origin) assessed as inhibition of agonist induced effect. Type of data set: cell-based. Particulars: cho-k1.
`COc1ccccc1OCCN1CCC(CNS(=O)(=O)c2cccc(Cl)c2F)CC1`: the “Ratio EC50” value was 0.17.
On to `COc1ccccc1OCCN1CCC(CNS(=O)(=O)c2cccc(Cl)c2)CC1`, for which the “Ratio EC50” value is reported as 0.13.
On to `COc1ccccc1OCCN1CCC(CNS(=O)(=O)c2cncc3ccccc23)CC1`, for which the “Ratio EC50” value is reported as 3.68.
With `CC(C)Oc1ccccc1OCCN1CCC(CNS(=O)(=O)c2cccc(Cl)c2F)CC1`, the “Ratio EC50” value is reported as 3.8.
With `COc1ccccc1OCCN1CCC(NS(=O)(=O)c2cncc3ccccc23)CC1`, the “Ratio EC50” value was 6.1.
Consider `COc1ccc(S(=O)(=O)NC2CCN(CCOc3ccccc3OC)CC2)cc1OC`, for which the “Ratio EC50” value was 2.4.
With `COc1ccc(S(=O)(=O)NCC2CCN(CCOc3ccccc3OC)CC2)cc1OC`, the “Ratio EC50” value was 3.73.
In the case of `CC(C)Oc1ccccc1OCCN1CCC(CNS(=O)(=O)c2cccc3cccnc23)CC1`, the “Ratio EC50” value is on record as 3.07.
For `COc1ccccc1OCCN1CCC(CNS(=O)(=O)c2cc(Cl)ccc2F)CC1`, the “Ratio EC50” value came to 0.08.
